Measured values: ChEMBL document CHEMBL1759959, “Synthesis and antitumor activity of 10-arylcamptothecin derivatives” (Bioorg Med Chem Lett, 2011)
Calls of active or inactive are those of the source. The calls are words filed in the database; no cut-off is given here.

Assays:
[1] = system: HL-60; assay: Cytotoxicity against human HL60 cells after 3 days; format: functional, cell-based
Summary of the method: (§1)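 HL60 (leukaemia), A549 (lung) and BEL-7402 (liver) human tumour cells exposed to compounds for 3 days; viability read by MTT assay and SRB assay; IC50 (half-maximal inhibitory concentration) reported.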

[2] = system: A549; assay: Cytotoxicity against human A549 cells after 3 days; format: functional, cell-based; summary of the method: as §1
[3] = system: Bel-7402; assay: Cytotoxicity against human Bel7402 cells after 3 days; format: functional, cell-based; summary of the method: as §1
[4] = system: A549; assay: Cell cycle arrest in human A549 cells assessed as accumulation at S phase at 12.5 uM after 24 hrs by flow cytometry (reference value: 27.52%); format: functional
[5] = system: A549; assay: Cell cycle arrest in human A549 cells assessed as accumulation at G2/M phase at 12.5 uM after 24 hrs by flow cytometry (reference value: 10.34%); format: functional
[6] = system: A549; assay: Cell cycle arrest in human A549 cells assessed as accumulation at G0/G1 phase at 50 uM after 24 hrs by flow cytometry (reference value: 62.14%); format: functional
[7] = system: A549; assay: Cell cycle arrest in human A549 cells assessed as accumulation at S phase at 50 uM after 24 hrs by flow cytometry (reference value: 27.52%); format: functional
[8] = system: A549; assay: Cell cycle arrest in human A549 cells assessed as accumulation at G2/M phase at 50 uM after 24 hrs by flow cytometry (reference value: 10.34%); format: functional
[9] = system: A549; assay: Cell cycle arrest in human A549 cells assessed as accumulation at G0/G1 phase at 12.5 uM after 24 hrs by flow cytometry (reference value: 62.14%); format: functional
[10] = system: A549; assay: Cell cycle arrest in human A549 cells assessed as accumulation at S phase at 25 nM after 24 hrs by flow cytometry (reference value: 27.52%)
[11] = system: A549; assay: Cell cycle arrest in human A549 cells assessed as accumulation at G2/M phase at 25 nM after 24 hrs by flow cytometry (reference value: 10.34%)
[12] = system: A549; assay: Cell cycle arrest in human A549 cells assessed as accumulation at G0/G1 phase at 25 nM after 24 hrs by flow cytometry (reference value: 62.14%)
[13] = biological target: T1, DNA topoisomerase 1 (Homo sapiens) (UniProt P11387); assay: Inhibition of topoisomerase 1-mediated relaxation of supercoiled pBR322 DNA at 6.25 to 100 uM after 30 mins by […]
T1 sequence (whole entry): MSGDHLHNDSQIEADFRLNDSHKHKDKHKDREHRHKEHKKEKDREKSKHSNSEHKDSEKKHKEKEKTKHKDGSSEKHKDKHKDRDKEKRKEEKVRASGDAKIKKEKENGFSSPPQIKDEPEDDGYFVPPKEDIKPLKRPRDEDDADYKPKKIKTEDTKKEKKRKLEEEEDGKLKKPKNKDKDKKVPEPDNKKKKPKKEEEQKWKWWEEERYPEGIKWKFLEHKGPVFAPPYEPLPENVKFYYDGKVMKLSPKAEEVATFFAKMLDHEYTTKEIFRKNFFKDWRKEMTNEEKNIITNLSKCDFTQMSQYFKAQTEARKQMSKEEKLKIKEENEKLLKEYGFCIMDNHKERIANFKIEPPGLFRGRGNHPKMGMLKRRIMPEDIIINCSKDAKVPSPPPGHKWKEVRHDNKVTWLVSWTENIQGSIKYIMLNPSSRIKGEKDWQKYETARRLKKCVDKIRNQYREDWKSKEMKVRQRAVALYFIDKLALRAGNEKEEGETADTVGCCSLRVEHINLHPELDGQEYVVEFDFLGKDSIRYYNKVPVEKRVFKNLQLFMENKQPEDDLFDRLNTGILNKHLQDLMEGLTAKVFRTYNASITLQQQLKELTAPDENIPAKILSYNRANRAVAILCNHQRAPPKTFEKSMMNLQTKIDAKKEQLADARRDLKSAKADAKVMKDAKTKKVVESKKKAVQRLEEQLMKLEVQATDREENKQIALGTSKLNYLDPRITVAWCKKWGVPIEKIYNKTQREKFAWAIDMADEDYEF
Summary of the method: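 Supercoiled pBR322 DNA incubated with topoisomerase I (1 unit) with or without drug, 37 °C, 30 min; stopped with 10% SDS; products resolved on 1% agarose gel, supercoiled versus relaxed bands scored; camptothecin as reference.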

[14] = Chemical stability of the compound in phosphate saline buffer at pH 7.4 at 50 umol/L by HPLC analysis; format: physicochemical; conditions: pH 7.4, 50 µM
Summary of the method: (§2)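 Lactone stability followed by HPLC with fluorescence detection; drug at 50 μmol/L incubated at pH 7.4, 37 °C in PBS, PBS with human serum albumin, or human blood; each point mean of three determinations, uncertainty 10% or less.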

[15] = Chemical stability of the compound in phosphate saline buffer at pH 7.4 at 50 umol/L by HPLC analysis in presence of HAS; format: physicochemical; conditions: pH 7.4, 50 µM; summary of the method: as §2
[16] = Chemical stability of the compound in phosphate saline buffer at pH 7.4 at 50 umol/L by HPLC analysis in presence of human blood; format: physicochemical; conditions: pH 7.4, 50 µM; summary of the method: as §2

SMILES | IC50 ([1]; Homo sapiens, HL-60, 72 h) | IC50 ([2]; Homo sapiens, A549, 72 h) | IC50 ([3]; Homo sapiens, Bel-7402, 72 h) | also measured
CC[C@@]1(O)C(=O)OCc2c1cc1n(c2=O)Cc2cc3cc(-c4ccc(C(=O)OC)cc4)ccc3nc2-1 | 280 nM | 510 nM | 650 nM | 
CC[C@@]1(O)C(=O)OCc2c1cc1n(c2=O)Cc2cc3cc(-c4ccc(C(=O)O)cc4)ccc3nc2-1 | 1450 nM | 11600 nM | 13800 nM | 
CC[C@@]1(O)C(=O)OCc2c1cc1n(c2=O)Cc2cc3cc(-c4ccccc4Cl)ccc3nc2-1 | 590 nM | 1120 nM | 2460 nM | 
CC[C@@]1(O)C(=O)OCc2c1cc1n(c2=O)Cc2cc3cc(-c4ccncc4)ccc3nc2-1.Cl |  |  |  | Activity [4]: 15.74%; Activity [5]: 28.07%; Activity [6]: 19.91%; Activity [7]: 0%; Activity [8]: 80.09%; IC50 ([1]; hl-60): 21 nM; IC50 ([2]; a549): 62 nM; IC50 ([3]; bel-7402): 460 nM; Activity [9]: 56.19%; Activity [10]: 22%; Activity [11]: 46.71%; Activity [12]: 31.29%
CC[C@@]1(O)C(=O)OCc2c1cc1n(c2=O)Cc2cc3c(CN(C)C)c(O)ccc3nc2-1 [TOPOTECAN] | 52 nM | 71 nM | 470 nM | Activity [10]: 24.95%; Activity [11]: 35.02%; Activity [12]: 40.04%
CC[C@@]1(O)C(=O)OCc2c1cc1n(c2=O)Cc2cc3cc(-c4ccncc4)ccc3nc2-1 [listing 1 of 2 here] |  |  |  | inhibition [13]: Active
CC[C@@]1(O)C(=O)OCc2c1cc1n(c2=O)Cc2cc3cc(-c4cnc5ccccc5c4)ccc3nc2-1 | 1440 nM | 5950 nM | 6590 nM | 
CC[C@@]1(O)C(=O)OCc2c1cc1n(c2=O)Cc2cc3cc(-c4ccsc4)ccc3nc2-1 | 37 nM | 12 nM | 230 nM | 
CC[C@@]1(O)C(=O)OCc2c1cc1n(c2=O)Cc2cc3cc(-c4ccc(O)cc4)ccc3nc2-1 | 20 nM | 140 nM | 1050 nM | 
CC[C@@]1(O)C(=O)OCc2c1cc1n(c2=O)Cc2cc3cc(-c4cccs4)ccc3nc2-1 | 48 nM | 10 nM | 80 nM | 
CC[C@@]1(O)C(=O)OCc2c1cc1n(c2=O)Cc2cc3cc(-c4cccc(Cl)c4)ccc3nc2-1 | 100 nM | 67 nM | 930 nM | 
CC[C@@]1(O)C(=O)OCc2c1cc1n(c2=O)Cc2cc3cc(-c4ccccc4N(C)C)ccc3nc2-1 | 160 nM | 230 nM | 1530 nM | 
CC[C@@]1(O)C(=O)OCc2c1cc1n(c2=O)Cc2cc3cc(-c4ccncc4)ccc3nc2-1 [listing 2 of 2 here] |  | 67 nM | 420 nM | Activity [4]: 18.18%; Activity [5]: 22.22%; Activity [6]: 22.33%; Activity [7]: 14.24%; Activity [8]: 63.43%; IC50 ([1]; hl-60): 9 nM; Stability [14]: Stable; Stability [15]: Stable; Stability [16]: Stable; Activity [9]: 59.61%; Activity [10]: 16.74%; Activity [11]: 38.41%; Activity [12]: 44.85%
CC[C@@]1(O)C(=O)OCc2c1cc1n(c2=O)Cc2cc3cc(-c4cccnc4)ccc3nc2-1 | 32 nM | 68 nM | 380 nM | 
CC[C@@]1(O)C(=O)OCc2c1cc1n(c2=O)Cc2cc3cc(-c4ccc(N(C)C)cc4)ccc3nc2-1 | 2880 nM | 2680 nM | 36500 nM | 
CC[C@@]1(O)C(=O)OCc2c1cc1n(c2=O)Cc2cc3cc(-c4ccc(Cl)cc4)ccc3nc2-1 | 300 nM | 320 nM | 3120 nM | 
CC[C@@]1(O)C(=O)OCc2c1cc1n(c2=O)Cc2cc3cc(-c4ccc(OC)cc4)ccc3nc2-1 | 780 nM | 500 nM | 5890 nM | 
CC[C@@]1(O)C(=O)OCc2c1cc1n(c2=O)Cc2cc3cc(-c4cccc(N(C)C)c4)ccc3nc2-1 | 13 nM | 40 nM | 180 nM | 
CC[C@@]1(O)C(=O)OCc2c1cc1n(c2=O)Cc2cc3cc(-c4cccc(C(=O)OC)c4)ccc3nc2-1 | 49 nM | 23 nM | 5120 nM | 
